In ChEMBL document CHEMBL3739314, “Discovery of Nanomolar Dengue and West Nile Virus Protease Inhibitors Containing a 4-Benzyloxyphenylglycine Residue” (J Med Chem, 2015):
pEC50, pIC50, pKi: −log10 of the molar value. Calls of active or inactive are those of the source. The calls are words filed in the database; no cut-off is given here. Square brackets hold non-standard residues; d marks the D form. Peptide text beside a SMILES is read from it. * marks the point of attachment. dPhg = N[C@@H](C(=O)O)c1ccccc1; Bz = O=C(c1ccccc1)*

Key:
[1] = target: Trypsin (Homo sapiens) (UniProt P07477+P07478+P35030); assay: Inhibition of trypsin (unknown origin) using Boc-Val-Pro-Arg-AMC as substrate at 25 uM preincubated with protein for 15 mins followed by substrate addition by continuous fluorimetric assay relative to control
[2] = system: dengue virus type 2; assay: Inhibition of Dengue virus serotype-2 NS2B-NS3 protease using 2-Abz-Nle-Lys-Arg-Arg-Ser-(3-NO2)-Tyr-NH2 as substrate preincubated with protein for 15 mins followed by substrate addition measured for 15 mins by FRET assay relative to Bz-Lys-Arg-Phg-NH2
[3] = target: Prothrombin (Homo sapiens) (UniProt P00734); assay: Inhibition of thrombin (unknown origin) using Boc-Val-Pro-Arg-AMC as substrate at 25 uM preincubated with protein for 15 mins followed by substrate addition measured for 10 mins by continuous fluorimetric assay relative to control
[4] = system: West Nile virus; assay: Inhibition of West Nile virus NS2B-NS3 protease using 2-Abz-Gly-Leu-Lys-Arg-GlyGly-[…]-Tyr-NH2 as substrate preincubated with protein for 15 mins followed by substrate addition measured for 15 mins by FRET assay relative to Bz-Lys-Arg-Phg-NH2
[5] = system: West Nile virus; assay: Inhibition of West Nile virus NS2B-NS3 protease using 2-Abz-Gly-Leu-Lys-Arg-Gly-Gly-[…]-Tyr-NH2 as substrate at 50 uM preincubated with protein for 15 mins followed by substrate addition measured for 15 mins by FRET assay
Method in brief: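 Linked WNV NS2B-NS3 protease (150 nM) was preincubated 15 min with inhibitor (50 μM final) in 50 mM Tris-HCl pH 9, 10% ethylene glycol, 0.0016% Brij 58. […] Percent inhibition was taken from the slope relative to the no-inhibitor control, in triplicate.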

[6] = Inhibition of West Nile virus NS2B-NS3 protease using 2-Abz-Gly-Leu-Lys-Arg-Gly-Gly-[…]-Tyr-NH2 as substrate preincubated with protein for 15 mins followed by substrate addition measured for 15 mins by FRET assay
Method in brief: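 WNV NS2B-NS3 linked construct at 75 nM (40 nM in one case) in pH 9 Tris buffer, preincubated 15 min with eight inhibitor concentrations (ranges 0–1 up to 0–50 μM). Substrate was 50 μM, with FRET readout over 15 min. IC50 was fitted from triplicates.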

[7] = Inhibition of Dengue virus serotype-2 NS2B-NS3 protease using 2-Abz-Nle-Lys-Arg-Arg-Ser-(3-NO2)-Tyr-NH2 as substrate preincubated with protein for 15 mins followed by substrate addition measured for 15 mins by FRET assay; design: species or system dengue virus type 2
Method in brief: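 DENV-2 NS2B-NS3 linked construct at 30 nM (15 nM in some cases), same pH 9 Tris buffer, 15 min preincubation and FRET read-out. Eight inhibitor concentrations spanned 0–1, 0–2, 0–6 or 0–50 μM, with substrate at 50 μM. IC50 was fitted from triplicates.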

[8] = system: dengue virus type 2; assay: Inhibition of Dengue virus serotype-2 NS2B-NS3 protease using 2-Abz-Nle-Lys-Arg-Arg-Ser-(3-NO2)-Tyr-NH2 as substrate at 50 uM preincubated with protein for 15 mins followed by substrate addition measured for 15 mins by FRET assay
[9] = system: dengue virus type 2; assay: Antiviral activity against Dengue virus serotype-2 infected in African green monkey Vero cells after 7 days by virus yield reduction assay; assay type: functional, organism-based
[10] = Cytotoxicity against human HuH7 cells infected with Dengue virus serotype-2 assessed as cell viability after 48 hrs by Cell-Titer-Glo luminescent viability assay; assay type: cell-based, Huh-7
Method in brief: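 Huh-7 cells (10^4/well) were seeded in DMEM + 10% FBS overnight, then infected with WT DENV-2 (MOI 1) in the presence of compound, triplicate per concentration. After 48 h at 37 °C, medium was replaced with fresh DMEM and viability was read by CellTiter-Glo luminescence. CC50 was determined.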

[11] = Retention time of compound by RP-HPLC analysis; assay type: physicochemical
[12] = Half life in Sprague-Dawley rat liver microsomes incubated for 30 mins by UV-HPLC method; assay type: ADME
Method in brief: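 Pooled male rat liver microsomes (0.2 mg/mL protein) with NADPH (10 mM) in DPBS were preincubated 15 min at 37 °C. Compound (100 μM) was added and incubated at 37 °C; aliquots were taken at 0, 2, 5, 10, 20 and 30 min. Samples were quenched with equal-volume acetonitrile, chilled and centrifuged, and parent remaining was quantified by RP-HPLC UV against reference peak areas. Testosterone served as positive control.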

[13] = system: West Nile virus; assay: Antiviral activity against West Nile virus infected in human HuH7 cells after 3 days by virus yield reduction assay; assay type: functional, organism-based; settings: Huh-7, 72 h
[14] = Cytotoxicity against human HuH7 cells infected with West Nile virus assessed as cell viability after 48 hrs by Cell-Titer-Glo luminescent viability assay; assay type: cell-based, Huh-7
Method in brief: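 Huh-7 cells (10^4/well, DMEM + 10% FBS, overnight) were infected with WT WNV (MOI 0.1) alongside compound, each concentration in triplicate. After 48 h at 37 °C, fresh DMEM was added and viability was measured by CellTiter-Glo luminescence. CC50 was determined.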

[15] = Selectivity index, ratio of CC50 for African green monkey Vero cells to EC50 for Dengue virus serotype-2 infected in African green monkey Vero cells; assay type: toxicity, cell-based; settings: read-out: Ratio CC50/EC50
[16] = Permeability of compound after 5 hrs by PAMPA; assay type: ADME; settings: read-out: permeability
Method in brief: (§1)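 Precoated PAMPA plates were equilibrated 1 h at room temperature. Donor wells received 200 μM compound in PBS, in triplicate, and acceptor wells received PBS. After 5 h at room temperature, donor and acceptor concentrations were quantified by RP-HPLC UV at 254 nm against six-point calibration curves (10–200 μM). Pe and mass retention were calculated by literature formulas.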

[17] = Permeability of compound assessed as compound mass retention after 5 hrs by PAMPA; assay type: ADME; method in brief: as §1
[18] = system: West Nile virus; assay: Inhibition of West Nile virus NS2B-NS3 protease at 0 to 48 uM incubated for 1 hr by tryptophan quenching assay
[19] = system: dengue virus type 2; assay: Inhibition of Dengue virus serotype-2 NS2B-NS3 protease at 0 to 48 uM incubated for 1 hr by tryptophan quenching assay
[20] = system: dengue virus type 2; assay: Competitive inhibition of Dengue virus serotype-2 NS2B-NS3 protease in presence of aprotinin by fluorescence displacement assay based Cheng-Prusoff plot
[21] = system: West Nile virus; assay: Competitive inhibition of West Nile virus NS2B-NS3 protease in presence of aprotinin by fluorescence displacement assay based Cheng-Prusoff plot

SMILES	inhibition [1]	inhibition [3]	inhibition [5] [%]	pIC50 [6]	pIC50 [7]	inhibition [8] [%]	pEC50 [9]	Retention_time [11] [min]	CC50 at 48 h [10] [nM]	further results
COc1cccc(COc2ccc([C@@H](NC(=O)[C@H](CCCCN)NC(=O)[C@H](CCCNC(=N)N)NC(=O)c3cccs3)C(N)=O)cc2)c1	inactive	inactive	99.3	6.64	7.17	–	4.26	2.71	> 100000	half-life [12]: 1.55 h
N=C(N)NCCC[C@H](NC(=O)c1cccs1)C(=O)N[C@@H](CCCCN)C(=O)N[C@@H](C(N)=O)c1ccc(OCc2ccc(Cl)c(Cl)c2)cc1	inactive	inactive	98	7.10	7.10	–	5.39	3.22	> 100000	pEC50 [13]: 4.63; CC50 at 48 h [14]: > 100000 nM; selectivity ratio [15]: > 25
CC(C)(C)c1ccc(COc2ccc([C@@H](NC(=O)[C@H](CCCCN)NC(=O)[C@H](CCCNC(=N)N)NC(=O)c3ccc(Cl)s3)C(N)=O)cc2)cc1	inactive	inactive	91.3	–	6.89	–	5.15	3.34	> 100000	Papp at 5 h [16]: 0.33 ×10⁻⁶ cm/s; permeability [17]: 0.44%
N=C(N)NCCC[C@H](NC(=O)c1nccs1)C(=O)N[C@@H](CCCCN)C(=O)N[C@@H](C(N)=O)c1ccc(OCc2ccc(C(F)(F)F)cc2)cc1	inactive	inactive	100	7.30	7.74	–	4.69	3.11	> 100000	inhibition [18]: Active; inhibition [19]: Active; pKi [6]: 7.41; pKi [7]: 7.92; inhibition [20]: Active; inhibition [21]: Active; pEC50 [13]: 4.63; CC50 at 48 h [14]: > 100000 nM; half-life [12]: 0.75 h
N=C(N)NCCC[C@H](NC(=O)c1ccc(-c2cccs2)s1)C(=O)N[C@@H](CCCCN)C(=O)N[C@@H](C(N)=O)c1ccc(OCc2ccc(Cl)c(Cl)c2)cc1	inactive	inactive	100	6.44	6.67	–	5.12	3.6	40000	Papp at 5 h [16]: 0.79 ×10⁻⁶ cm/s; permeability [17]: 2.5%
N=C(N)NCCC[C@H](NC(=O)c1ccccc1)C(=O)N[C@@H](CCCCN)C(=O)N[C@H](C(N)=O)c1ccc(O)cc1	–	–	79.2	–	5.01	96.6	–	–	–	–
N=C(N)NCCC[C@H](NC(=O)c1ccccc1)C(=O)N[C@@H](CCCCN)C(=O)N[C@@H](C(N)=O)c1ccc(O)cc1	–	–	75.1	–	5.69	98	–	–	–	–

The next lines start with results.

inhibition [1]	inhibition [3]	inhibition [5] [%]	pIC50 [6]	pIC50 [7]	inhibition [8] [%]	pEC50 [9]	Retention_time [11] [min]	SMILES	CC50 at 48 h [10] [nM]	further results
inactive	< 30%	101	6.14	6.44	100	5.10	2.83	N=C(N)NCCC[C@H](NC(=O)c1ccccc1)C(=O)N[C@@H](CCCCN)C(=O)N[C@@H](C(N)=O)c1ccc(OCc2ccccc2)cc1	> 100000	fold change (FC) [2]: 9; fold change (FC) [4]: 80; pKi [6]: 6.27; pKi [7]: 6.51
–	–	64	–	–	23.5	–	–	N=C(N)NCCC[C@@H](NC(=O)[C@@H](CCCCN)NC(=O)c1ccccc1)C(=O)N[C@H](C(N)=O)c1ccc(OCc2ccccc2)cc1	–	–
–	–	71.3	–	–	29.4	–	–	N=C(N)NCCC[C@@H](NC(=O)c1ccccc1)C(=O)N[C@H](CCCCN)C(=O)N[C@H](C(N)=O)c1ccc(OCc2ccccc2)cc1	–	–
–	–	19.9	–	–	26.8	–	–	N=C(N)NCCC[C@@H](NC(=O)[C@@H](CCCCN)NC(=O)c1ccccc1)C(=O)N[C@@H](C(N)=O)c1ccc(OCc2ccccc2)cc1	–	–
–	–	99	5.42	5.42	99.3	–	–	N=C(N)NCCC[C@H](NC(=O)c1ccccc1)C(=O)N[C@@H](CCCCN)C(=O)N[C@@H](C(N)=O)c1ccccc1 (Bz-Arg-Lys-[dPhg]-NH2)	–	–
–	–	91.7	–	–	77	–	–	N=C(N)NCCC[C@H](NC(=O)[C@H](CCCCN)NC(=O)c1ccccc1)C(=O)N[C@@H](C(N)=O)c1ccc(OCc2ccccc2)cc1	–	–
–	–	27.5	–	–	31	–	–	N=C(N)NCCC[C@H](NC(=O)c1ccccc1)C(=O)N[C@@H](C(N)=O)c1ccc(OCc2ccccc2)cc1	–	–
–	–	88	–	6.03	99.9	–	–	N=C(N)NCCC[C@H](NC(=O)c1ccccc1)C(=O)N[C@@H](CCCCN)C(=O)N[C@H](C(N)=O)c1ccc(OCc2ccccc2)cc1	–	–
–	–	11.4	–	–	16.4	–	–	NCCCC[C@H](NC(=O)c1ccccc1)C(=O)N[C@@H](C(N)=O)c1ccc(OCc2ccccc2)cc1	–	–
